From ChEMBL document CHEMBL2177065, “14-Alkoxy- and 14-acyloxypyridomorphinans: μ agonist/δ antagonist opioid analgesics with diminished tolerance and dependence side effects” (J Med Chem, 2012)
The source made the active and inactive calls.

Assays:
Mus musculus [1] = assay: Antinociceptive activity in icv dosed ICR mouse assessed as warm-water tail-withdrawal latency by tail flick assay; type: functional
Method in brief: (§1)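 Male ICR mice dosed i.c.v. in 5 µL (test compounds in 100% DMSO, morphine in water) under light ether anaesthesia. Tail withdrawal from 55 °C water, 10 s cutoff, tested 10–180 min post-injection. %MPE computed against pre-drug baseline. A50 with 95% confidence limits by linear regression at time of peak effect.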

[2] = Activity at human MOR/mouse DOR expressed in CHO cells assessed as inhibition of DAMGO-mediated forskolin-stimulated cAMP accumulation at 30 nM after 20 hrs by scintillation counting analysis; type: functional
Method in brief: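 CHO cells stably co-expressing human MOR and cMyc-tagged mouse DOR were pretreated 20 h with 30 nM drug or medium, then washed. They were preincubated 20 min with 500 µM IBMX, then given 15 min with IBMX, 100 µM forskolin and graded DAMGO at 37 °C. cAMP was measured by [3H]cAMP–protein kinase binding against a standard curve.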

[3] = target: T1, Kappa-type opioid receptor (Homo sapiens, UniProt P41145); assay: Displacement of [3H]U69,593 from human kappa opioid receptor expressed in CHO cells by scintillation counting analysis; type: cell-based
Homo sapiens [4] = species: Homo sapiens; assay: Selectivity ratio of Ki for human kappa opioid receptor to Ki for human delta opioid receptor
Mus musculus [5] = assay: Antinociceptive activity in ICR mouse assessed as warm-water tail-withdrawal latency at 1 nmol, icv by tail flick assay; type: functional; method in brief: as §1
[6] = Activity at human MOR/mouse DOR expressed in CHO cells assessed as inhibition of DAMGO-mediated forskolin-stimulated cAMP accumulation after 20 hrs by scintillation counting analysis relative to morphine; type: functional
Method in brief: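 CHO cells stably co-expressing human MOR and N-cMyc-tagged mouse DOR, treated 20 h with drug (morphine 1 µM; test compounds 30 nM) or medium. Cells washed, 20 min in serum-free medium with 500 µM IBMX at 37 °C, then 15 min with IBMX plus 100 µM forskolin and graded DAMGO. Acid-extracted cAMP measured by [³H]cAMP protein-kinase binding competition. DAMGO EC₅₀ expressed as fold over control cells; n=3.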

[7] = target: T1, Kappa-type opioid receptor; assay: Agonist activity at human kappa opioid receptor expressed in CHO cells assessed as [35S]GTPgammaS binding at 10 uM by scintillation counting analysis; type: functional, cell-based
Method in brief: (§2)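 Human KOR or MOR in CHO cell membranes (50 µg protein), 3 h at 25 °C, pH 7.4 Tris buffer with 100 mM NaCl, 10 mM MgCl2, 1 mM EDTA, 1 mM DTT, 0.1% BSA, GDP 40 µM and [35S]GTP-γ-S 50 pM. Stimulation = (S−B)/B×100, with Emax relative to U69,593 (KOR) or DAMGO (MOR). Curves were ten points, ≥3 experiments pooled. Antagonist Ke was taken from the shift in standard agonist EC50.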

[8] = target: Delta-type opioid receptor (Homo sapiens, UniProt P41143); assay: Displacement of [3H]DADLE from human delta opioid receptor expressed in CHO cells by scintillation counting analysis; type: cell-based
Mu-type opioid receptor [9] = target: T2, Mu-type opioid receptor (Homo sapiens, UniProt P35372); assay: Agonist activity at human mu opioid receptor expressed in CHO cells assessed as [35S]GTPgammaS binding by scintillation counting analysis; type: functional, cell-based; method in brief: as §2
Mu-type opioid receptor [10] = target: T2, Mu-type opioid receptor; assay: Agonist activity at human mu opioid receptor expressed in CHO cells assessed as [35S]GTPgammaS binding by scintillation counting analysis relative to DAMGO; type: functional, cell-based; method in brief: as §2
CHO [11] = assay: Activity at human MOR/mouse DOR expressed in CHO cells assessed as increase in forskolin-stimulated cAMP accumulation at 30 nM after drug exposure for 20 hrs followed by washout in the presence of naloxone; type: functional, cell-based
Method in brief: (§3)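 MOR/DOR co-expressing CHO cells (mouse N-cMyc DOR + human MOR) exposed 20 h to drug, then washed three times with serum-free medium and preincubated 20 min at 37 °C with IBMX 500 µM. Then 10 min at 37 °C with forskolin 100 µM/IBMX 500 µM, with or without 10 µM naloxone. Read-out was cAMP by [3H]cAMP–protein kinase binding against a standard curve. Mean of n=3.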

CHO [12] = assay: Activity at human MOR/mouse DOR expressed in CHO cells assessed as increase in forskolin-stimulated cAMP accumulation at 30 nM after drug exposure for 20 hrs followed by washout; type: functional, cell-based; method in brief: as §3
[13] = Agonist activity at delta opioid receptor expressed in rat/mouse NG108-15 cells assessed as [35S]GTPgammaS binding by scintillation counting analysis relative to DADLE; type: functional, cell-based
Method in brief: as §2, with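 “NG108-15” for “Human KOR or MOR in CHO”, “pM. Nonspecific binding with 40 µM GTP-γ-S; filtration and scintillation counting.” for “pM.”, “DADLE.” for “U69,593 (KOR) or DAMGO (MOR).”, “pooled.” for “pooled. Antagonist”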

cells = conditions: CHO, 20 h
Mu-type opioid receptor [14] = target: T2, Mu-type opioid receptor; assay: Displacement of [3H]DAMGO from human mu opioid receptor expressed in CHO cells by scintillation counting analysis; type: cell-based
Homo sapiens [15] = species: Homo sapiens; assay: Selectivity ratio of Ki for human mu opioid receptor to Ki for human delta opioid receptor
Mus musculus [16] = assay: Antinociceptive activity in icv dosed ICR mouse assessed as warm-water tail-withdrawal latency by tail flick assay in presence of naloxone; type: functional, organism-based
Mus musculus [17] = assay: Antinociceptive activity in ICR mouse assessed as warm-water tail-withdrawal latency at 10 nmol, icv by tail flick assay; type: functional; method in brief: as §1
Mus musculus [18] = assay: Antinociceptive activity in ICR mouse assessed as warm-water tail-withdrawal latency at 0.1 to 100 nmol, icv bid for 3 days relative to naive control; type: functional
CHO [19] = assay: Activity at human MOR/mouse DOR expressed in CHO cells assessed as increase in forskolin-stimulated cAMP accumulation at 1 uM after drug exposure for 20 hrs followed by washout; type: functional, cell-based; method in brief: as §3
CHO [20] = assay: Activity at human MOR/mouse DOR expressed in CHO cells assessed as increase in forskolin-stimulated cAMP accumulation at 1 uM after drug exposure for 20 hrs followed by washout in the presence of naloxone; type: functional, cell-based; method in brief: as §3
Mus musculus [21] = assay: Antinociceptive activity in icv dosed ICR mouse assessed as warm-water tail-withdrawal latency administered bid for 3 days; type: functional

T2 sequence (P35372 whole entry): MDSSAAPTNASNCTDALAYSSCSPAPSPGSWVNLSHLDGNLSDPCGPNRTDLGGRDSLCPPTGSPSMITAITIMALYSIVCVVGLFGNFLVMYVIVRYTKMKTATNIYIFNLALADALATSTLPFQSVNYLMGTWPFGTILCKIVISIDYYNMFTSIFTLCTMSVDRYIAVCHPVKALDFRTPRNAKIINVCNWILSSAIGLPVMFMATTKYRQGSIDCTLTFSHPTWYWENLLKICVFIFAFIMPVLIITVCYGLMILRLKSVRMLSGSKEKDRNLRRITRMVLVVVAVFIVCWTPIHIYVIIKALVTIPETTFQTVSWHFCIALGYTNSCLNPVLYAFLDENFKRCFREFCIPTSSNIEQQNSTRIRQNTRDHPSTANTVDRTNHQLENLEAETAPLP
T1 sequence (P41145 whole entry): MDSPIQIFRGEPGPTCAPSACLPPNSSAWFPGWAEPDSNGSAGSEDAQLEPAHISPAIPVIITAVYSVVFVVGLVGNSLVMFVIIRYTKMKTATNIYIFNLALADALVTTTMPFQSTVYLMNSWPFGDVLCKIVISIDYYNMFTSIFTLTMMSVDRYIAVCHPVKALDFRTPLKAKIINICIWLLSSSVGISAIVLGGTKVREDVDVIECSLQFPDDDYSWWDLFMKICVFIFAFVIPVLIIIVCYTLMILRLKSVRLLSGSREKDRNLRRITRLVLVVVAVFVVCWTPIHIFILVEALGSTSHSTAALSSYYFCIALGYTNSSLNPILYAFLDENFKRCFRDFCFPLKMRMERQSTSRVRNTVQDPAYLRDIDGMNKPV
Delta-type opioid receptor, sequence (P41143 whole entry): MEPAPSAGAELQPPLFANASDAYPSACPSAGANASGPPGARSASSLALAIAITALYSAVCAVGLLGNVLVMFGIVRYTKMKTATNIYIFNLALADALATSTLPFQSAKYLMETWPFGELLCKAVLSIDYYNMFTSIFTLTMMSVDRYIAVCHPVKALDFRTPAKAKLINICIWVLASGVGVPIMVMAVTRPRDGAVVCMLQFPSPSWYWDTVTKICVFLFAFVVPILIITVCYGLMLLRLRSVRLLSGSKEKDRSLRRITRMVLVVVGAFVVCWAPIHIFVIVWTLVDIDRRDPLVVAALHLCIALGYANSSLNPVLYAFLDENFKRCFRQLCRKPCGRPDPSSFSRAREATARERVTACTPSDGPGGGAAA

In the case of CN1CC[C@]23c4c5ccc(O)c4O[C@H]2c2ncc(-c4ccc(Cl)cc4)cc2C[C@@]3(OCCCc2ccccc2)[C@H]1C5, the A50 (Mus musculus [1]) is reported as 0.23 nmol, the Activity (Mus musculus [1]) is reported as “Dose-dependent effect” and the Emax at 0.03 µM [2] is reported as 20%. The Ki [3] was 1.53 nM, the Ratio Ki (Homo sapiens [4]) was 1.5 and the “%max” value (Mus musculus [5]) was 92%. For the same molecule, the “fold change (FC)” value [6] was 7, the Activity [7] was “inactive” and the Ki [8] was 1.04 nM. For the same molecule, the EC50 (Mu-type opioid receptor [9]) was 2.15 nM, the Emax (Mu-type opioid receptor [10]) was 125% and the Activity (CHO [11]) was “Active”. The Activity (CHO [12]) was “Active”, the Emax [13] was 85% and the EC50 (cells) was 0.34 nM. For the same molecule, the Ki (Mu-type opioid receptor [14]) was 0.54 nM, the Ratio Ki (Homo sapiens [15]) was 0.52 and the Activity (Mus musculus [16]) was “inactive”.
For CN1CC[C@]23c4c5ccc(O)c4O[C@H]2[C@@H](O)C=C[C@H]3[C@H]1C5 [MORPHINE], the “%max” value (Mus musculus [17]) was 100%, the A50 (Mus musculus [1]) was 0.43 nmol and the “fold change (FC)” value (Mus musculus [18]) was 44. The Activity (CHO [19]) was “Active”, the Activity (CHO [20]) was “Active” and the A50 (Mus musculus [21]) was 19.04 nmol.
